In ChEMBL document CHEMBL5678818, “Discovery of potent SOS1 inhibitors that block RAS activation via disruption of the RAS-SOS1 interaction” (Proc Natl Acad Sci U S A, 2019):

Tests used:
[1] = tested on: Tyrosine-protein kinase ABL1 (Homo sapiens), P00519 [Y253F]; assay: Inhibition of phosphorylated ABL1 Y253F mutant (unknown origin) assessed as residual activity at 1000 nM by KINOMEscan analysis relative to control
[2] = target: Tyrosine-protein kinase Blk (Homo sapiens) (UniProt P51451); assay: Inhibition of BLK (unknown origin) assessed as residual activity at 1000 nM by KINOMEscan analysis relative to control
[3] = tested on: Epidermal growth factor receptor (Homo sapiens), P00533 [G719S]; assay: Inhibition of EGFR G719S mutant (unknown origin) assessed as residual activity at 1000 nM by KINOMEscan analysis relative to control
[4] = target: G protein-coupled receptor kinase 4 (Homo sapiens) (UniProt P32298); assay: Inhibition of GRK4 (unknown origin) assessed as residual activity at 1000 nM by KINOMEscan analysis relative to control
[5] = tested on: Mast/stem cell growth factor receptor Kit (Homo sapiens), P10721 [L576P]; assay: Inhibition of KIT L576P mutant (unknown origin) assessed as residual activity at 1000 nM by KINOMEscan analysis relative to control
[6] = target: T1, Dual specificity mitogen-activated protein kinase kinase 7 (Homo sapiens) (UniProt O14733); assay: Inhibition of MKK7 (unknown origin) assessed as residual activity at 1000 nM by KINOMEscan analysis relative to control
T1 sequence (whole entry): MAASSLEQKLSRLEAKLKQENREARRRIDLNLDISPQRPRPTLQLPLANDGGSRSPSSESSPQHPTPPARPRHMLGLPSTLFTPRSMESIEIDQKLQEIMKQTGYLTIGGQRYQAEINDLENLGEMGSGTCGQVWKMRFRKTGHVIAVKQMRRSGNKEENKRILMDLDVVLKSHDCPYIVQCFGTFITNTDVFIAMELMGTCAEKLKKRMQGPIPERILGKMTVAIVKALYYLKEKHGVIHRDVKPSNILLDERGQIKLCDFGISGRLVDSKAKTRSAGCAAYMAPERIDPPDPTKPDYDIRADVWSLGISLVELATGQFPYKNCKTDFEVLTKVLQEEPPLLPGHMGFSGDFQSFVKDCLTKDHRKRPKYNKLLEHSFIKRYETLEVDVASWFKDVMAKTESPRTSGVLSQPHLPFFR

[7] = target: T2, Phosphatidylinositol 5-phosphate 4-kinase type-2 beta (Homo sapiens) (UniProt P78356); assay: Inhibition of PIP5K2B (unknown origin) assessed as residual activity at 1000 nM by KINOMEscan analysis relative to control
T2 sequence (whole entry): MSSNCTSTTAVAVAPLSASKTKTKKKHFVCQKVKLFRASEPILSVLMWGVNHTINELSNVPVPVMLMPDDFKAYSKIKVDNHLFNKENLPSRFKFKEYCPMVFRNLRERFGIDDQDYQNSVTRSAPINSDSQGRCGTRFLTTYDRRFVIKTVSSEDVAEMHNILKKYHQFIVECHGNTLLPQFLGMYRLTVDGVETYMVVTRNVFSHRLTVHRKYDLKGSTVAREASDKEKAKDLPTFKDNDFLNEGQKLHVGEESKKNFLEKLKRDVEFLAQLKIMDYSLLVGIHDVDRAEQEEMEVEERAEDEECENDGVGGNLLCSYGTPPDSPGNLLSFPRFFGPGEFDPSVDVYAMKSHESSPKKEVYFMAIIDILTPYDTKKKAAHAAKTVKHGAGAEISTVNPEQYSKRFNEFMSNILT

[8] = target: Serine/threonine-protein kinase N1 (Homo sapiens) (UniProt Q16512); assay: Inhibition of PKN1 (unknown origin) assessed as residual activity at 1000 nM by KINOMEscan analysis relative to control
[9] = target: T3, Serine/threonine-protein kinase PknB (Mycobacterium tuberculosis) (UniProt P9WI81); assay: Inhibition of Mycobacterium tuberculosis PKNB assessed as residual activity at 1000 nM by KINOMEscan analysis relative to control
T3 sequence (whole entry): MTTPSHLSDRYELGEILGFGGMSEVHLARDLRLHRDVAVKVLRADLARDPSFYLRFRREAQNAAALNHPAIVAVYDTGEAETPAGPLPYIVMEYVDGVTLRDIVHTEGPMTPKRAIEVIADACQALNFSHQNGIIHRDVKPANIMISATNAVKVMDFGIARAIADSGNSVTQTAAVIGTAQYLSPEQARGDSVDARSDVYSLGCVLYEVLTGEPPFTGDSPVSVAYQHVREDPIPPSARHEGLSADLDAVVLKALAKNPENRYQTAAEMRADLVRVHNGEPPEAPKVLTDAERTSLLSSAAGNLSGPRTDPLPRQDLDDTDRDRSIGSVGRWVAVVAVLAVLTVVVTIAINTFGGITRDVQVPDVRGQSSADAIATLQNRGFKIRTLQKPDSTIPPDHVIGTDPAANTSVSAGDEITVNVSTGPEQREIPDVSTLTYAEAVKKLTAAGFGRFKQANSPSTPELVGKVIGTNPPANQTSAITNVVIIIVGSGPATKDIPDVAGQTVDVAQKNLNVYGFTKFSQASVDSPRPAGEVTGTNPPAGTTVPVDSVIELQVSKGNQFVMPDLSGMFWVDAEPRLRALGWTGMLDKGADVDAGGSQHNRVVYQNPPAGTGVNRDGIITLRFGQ

[10] = target: RAF proto-oncogene serine/threonine-protein kinase (Homo sapiens) (UniProt P04049); assay: Inhibition of RAF1 (unknown origin) assessed as residual activity at 1000 nM by KINOMEscan analysis relative to control
[11] = target: Serine/threonine-protein kinase 32A (Homo sapiens) (UniProt Q8WU08); assay: Inhibition of YANK1 (unknown origin) assessed as residual activity at 1000 nM by KINOMEscan analysis relative to control
NCI-H358 = assay: Antiproliferative activity against human NCI-H358 cells assessed as inhibition of cell viability incubated for 72 hrs by Cell Titer Glo assay; type: functional, cell-based; details: NCI-H358, 72 h
Summary of the method: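 NCI-H358 cells (KRAS G12C mutant) were sourced from ATCC.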

Serine/threonine-protein kinase N1 (Homo sapiens), sequence (Q16512 2-942 limits assumed): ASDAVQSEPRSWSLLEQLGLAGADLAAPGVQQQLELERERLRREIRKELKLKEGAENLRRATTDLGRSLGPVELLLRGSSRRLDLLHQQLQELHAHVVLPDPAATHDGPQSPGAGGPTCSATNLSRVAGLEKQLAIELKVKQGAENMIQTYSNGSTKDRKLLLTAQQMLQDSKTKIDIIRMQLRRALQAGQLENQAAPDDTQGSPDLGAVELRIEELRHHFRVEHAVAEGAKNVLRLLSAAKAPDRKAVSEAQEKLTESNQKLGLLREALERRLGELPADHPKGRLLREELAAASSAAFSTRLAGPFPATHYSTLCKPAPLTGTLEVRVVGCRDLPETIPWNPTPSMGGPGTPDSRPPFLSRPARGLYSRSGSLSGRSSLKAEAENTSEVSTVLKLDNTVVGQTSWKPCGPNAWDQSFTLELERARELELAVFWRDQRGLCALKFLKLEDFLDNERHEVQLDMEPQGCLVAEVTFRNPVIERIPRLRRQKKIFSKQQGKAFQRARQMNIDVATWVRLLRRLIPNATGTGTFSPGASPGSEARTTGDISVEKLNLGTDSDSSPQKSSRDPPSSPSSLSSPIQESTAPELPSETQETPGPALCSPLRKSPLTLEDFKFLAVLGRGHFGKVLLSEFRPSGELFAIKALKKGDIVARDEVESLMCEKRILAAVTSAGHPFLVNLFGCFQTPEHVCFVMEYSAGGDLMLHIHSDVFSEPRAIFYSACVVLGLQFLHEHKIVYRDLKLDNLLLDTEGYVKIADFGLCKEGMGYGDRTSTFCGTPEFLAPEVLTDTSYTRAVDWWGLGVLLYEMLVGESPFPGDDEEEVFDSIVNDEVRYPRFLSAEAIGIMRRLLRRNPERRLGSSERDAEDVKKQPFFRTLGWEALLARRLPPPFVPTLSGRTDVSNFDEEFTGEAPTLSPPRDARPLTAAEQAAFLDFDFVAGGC
RAF proto-oncogene serine/threonine-protein kinase (Homo sapiens), sequence (P04049 whole entry): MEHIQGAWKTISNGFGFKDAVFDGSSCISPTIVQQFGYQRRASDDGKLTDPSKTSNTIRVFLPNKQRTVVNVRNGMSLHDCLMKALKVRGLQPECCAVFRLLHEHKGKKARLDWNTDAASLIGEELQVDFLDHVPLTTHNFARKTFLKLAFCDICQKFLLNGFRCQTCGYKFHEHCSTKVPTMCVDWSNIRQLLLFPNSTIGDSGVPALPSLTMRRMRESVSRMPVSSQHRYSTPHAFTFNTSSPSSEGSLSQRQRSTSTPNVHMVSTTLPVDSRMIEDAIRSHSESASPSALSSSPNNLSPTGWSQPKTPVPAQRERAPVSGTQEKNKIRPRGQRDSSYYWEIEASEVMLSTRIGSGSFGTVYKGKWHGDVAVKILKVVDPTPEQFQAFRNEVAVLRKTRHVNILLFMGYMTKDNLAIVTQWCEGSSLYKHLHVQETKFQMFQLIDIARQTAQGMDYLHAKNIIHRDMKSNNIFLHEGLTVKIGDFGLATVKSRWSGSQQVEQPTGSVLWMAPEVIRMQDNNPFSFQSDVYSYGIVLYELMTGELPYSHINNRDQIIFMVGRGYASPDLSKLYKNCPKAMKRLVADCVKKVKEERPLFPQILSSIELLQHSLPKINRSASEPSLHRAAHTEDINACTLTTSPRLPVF
Tyrosine-protein kinase Blk (Homo sapiens), sequence (P51451 2-505 limits assumed): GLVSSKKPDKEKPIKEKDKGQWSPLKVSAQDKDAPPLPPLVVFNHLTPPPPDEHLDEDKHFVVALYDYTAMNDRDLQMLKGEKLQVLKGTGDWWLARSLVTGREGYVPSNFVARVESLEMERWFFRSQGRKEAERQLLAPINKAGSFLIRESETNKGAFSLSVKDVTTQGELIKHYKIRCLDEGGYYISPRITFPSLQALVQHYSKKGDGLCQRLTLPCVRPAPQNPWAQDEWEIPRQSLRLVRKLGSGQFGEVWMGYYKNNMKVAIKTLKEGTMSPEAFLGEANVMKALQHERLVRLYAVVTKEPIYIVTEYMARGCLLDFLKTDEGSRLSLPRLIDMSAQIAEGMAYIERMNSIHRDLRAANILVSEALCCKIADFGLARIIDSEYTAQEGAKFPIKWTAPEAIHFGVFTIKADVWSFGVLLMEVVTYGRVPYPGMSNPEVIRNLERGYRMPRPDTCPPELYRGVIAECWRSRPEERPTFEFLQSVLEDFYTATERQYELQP
Serine/threonine-protein kinase 32A (Homo sapiens), sequence (Q8WU08 whole entry): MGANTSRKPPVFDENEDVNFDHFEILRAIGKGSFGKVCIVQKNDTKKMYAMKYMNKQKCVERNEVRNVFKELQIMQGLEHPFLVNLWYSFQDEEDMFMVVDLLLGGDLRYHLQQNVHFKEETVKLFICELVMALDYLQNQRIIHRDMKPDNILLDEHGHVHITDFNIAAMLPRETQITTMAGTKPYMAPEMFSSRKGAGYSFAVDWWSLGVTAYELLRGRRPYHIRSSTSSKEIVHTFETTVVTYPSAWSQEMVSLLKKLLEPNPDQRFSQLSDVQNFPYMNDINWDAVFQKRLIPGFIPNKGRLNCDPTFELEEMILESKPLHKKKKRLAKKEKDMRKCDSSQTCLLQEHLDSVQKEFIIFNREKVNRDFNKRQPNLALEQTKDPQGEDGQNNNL
G protein-coupled receptor kinase 4 (Homo sapiens), sequence (P32298 whole entry, looked up): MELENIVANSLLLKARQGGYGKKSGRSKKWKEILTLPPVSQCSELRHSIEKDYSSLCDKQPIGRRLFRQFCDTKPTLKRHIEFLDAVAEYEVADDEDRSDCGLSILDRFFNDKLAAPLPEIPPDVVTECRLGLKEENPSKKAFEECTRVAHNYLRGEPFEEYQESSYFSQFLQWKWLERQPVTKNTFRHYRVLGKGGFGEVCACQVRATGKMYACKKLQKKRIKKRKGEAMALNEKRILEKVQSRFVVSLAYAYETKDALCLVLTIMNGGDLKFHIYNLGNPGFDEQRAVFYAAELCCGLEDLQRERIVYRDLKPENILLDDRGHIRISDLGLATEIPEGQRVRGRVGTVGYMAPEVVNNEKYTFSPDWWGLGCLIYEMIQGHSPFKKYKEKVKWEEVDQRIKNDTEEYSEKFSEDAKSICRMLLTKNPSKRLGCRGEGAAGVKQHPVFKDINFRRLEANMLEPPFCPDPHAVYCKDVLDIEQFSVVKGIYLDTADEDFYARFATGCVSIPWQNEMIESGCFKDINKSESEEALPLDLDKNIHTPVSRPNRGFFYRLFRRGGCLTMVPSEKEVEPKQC
Mast/stem cell growth factor receptor Kit (Homo sapiens), P10721 [L576P], sequence (P10721 whole entry L576P): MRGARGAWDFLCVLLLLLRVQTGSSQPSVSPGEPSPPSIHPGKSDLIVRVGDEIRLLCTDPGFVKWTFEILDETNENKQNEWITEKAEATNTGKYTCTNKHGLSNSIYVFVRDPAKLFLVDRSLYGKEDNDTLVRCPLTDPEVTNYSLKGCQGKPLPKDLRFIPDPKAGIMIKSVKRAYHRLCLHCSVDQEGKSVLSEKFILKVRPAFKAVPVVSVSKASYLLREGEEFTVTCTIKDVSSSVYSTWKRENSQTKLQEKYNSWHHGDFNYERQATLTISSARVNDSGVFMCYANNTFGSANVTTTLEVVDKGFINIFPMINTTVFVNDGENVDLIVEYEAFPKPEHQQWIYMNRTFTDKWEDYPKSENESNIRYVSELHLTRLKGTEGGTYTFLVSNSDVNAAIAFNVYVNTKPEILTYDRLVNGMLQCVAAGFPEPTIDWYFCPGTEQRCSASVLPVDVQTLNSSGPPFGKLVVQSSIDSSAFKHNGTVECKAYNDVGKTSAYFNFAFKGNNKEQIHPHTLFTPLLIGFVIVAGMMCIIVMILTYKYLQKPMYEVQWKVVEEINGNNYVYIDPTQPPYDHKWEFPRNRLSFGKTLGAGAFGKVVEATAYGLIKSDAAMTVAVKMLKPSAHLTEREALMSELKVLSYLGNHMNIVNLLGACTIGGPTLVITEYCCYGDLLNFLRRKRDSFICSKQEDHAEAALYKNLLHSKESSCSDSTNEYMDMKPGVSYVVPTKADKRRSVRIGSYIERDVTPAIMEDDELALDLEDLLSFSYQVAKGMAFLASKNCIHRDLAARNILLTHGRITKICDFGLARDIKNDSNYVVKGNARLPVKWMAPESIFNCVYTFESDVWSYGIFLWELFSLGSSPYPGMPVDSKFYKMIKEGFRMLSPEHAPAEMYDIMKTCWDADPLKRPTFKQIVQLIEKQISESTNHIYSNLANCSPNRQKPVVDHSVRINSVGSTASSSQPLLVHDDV

Structure (SMILES) | Activity [1] | Activity [2] | Activity [3] | Activity [4] | Activity [5] | Activity [6] | Activity [7] | Activity [8] | Activity [9] | Activity [10] | Activity [11] | IC50 (NCI-H358)
COc1cc2nc(C)nc(N[C@H](C)c3cccc(-c4cn[nH]c4)c3)c2cc1OC | 92% | 100% | 76% | 95% | 85% | 98% | 89% | 100% | 89% | 100% | 97% | 13.6 µM
COc1cc2ncnc(N[C@H](C)c3cccc4ccccc34)c2cc1OC | 79% | 53% | 1.2% | 100% | 95% | 77% | 100% | 97% | 94% | 94% | 86% | –
CNCc1ccccc1-c1csc([C@@H](C)Nc2nc(C)nc3cc(OC)c(OC)cc23)c1 [BAY-293] | – | – | – | – | – | – | – | – | – | – | – | 3.48 µM
